In PMC3367204 (Nucleic Acids Research, 2012):
≈ marks a conversion by molar mass, not a printed value. Read-outs that look alike come from different tables or passages of the source.

Key:
[1] = biological target: complex C (poly(U)-programmed E. coli ribosomes), wild-type (Escherichia coli, UniProt P60723+P61175); assay type: binding; conditions: for Kd: Wild-type; for Kd / koff: 4.5 mM Mg^2+, 150 mM NH4^+; for koff: read-out: koff,T, Wild-type
[2] = tested on: complex C containing ribosomes with mutated 23S rRNA U2609C; assay: Kinetics of telithromycin binding to complex C by competition with tylosin; set-up: species or system Escherichia coli
[3] = biological target: complex C containing ribosomes with mutated 23S rRNA U754A (Escherichia coli, UniProt P60723+P61175); assay: as above; conditions: for Kd: U754A, 4.5 mM Mg^2+, 150 mM NH4^+
[4] = biological target: complex C containing ribosomes mutated in ribosomal protein L22: Δ82–84 (Escherichia coli, UniProt P60723+P61175, DEL82-84); assay: as above; conditions: for Kd: L22: Δ82–84, 4.5 mM Mg^2+, 150 mM NH4^+
[5] = biological target: complex C containing ribosomes mutated in ribosomal protein L4: Lys63Glu (Escherichia coli, UniProt P60723+P61175, K63E); assay: as above; conditions: for Kd: L4: Lys63Glu, 4.5 mM Mg^2+, 150 mM NH4^+
[6] = tested on: 23S rRNA of complex C prepared from E. coli ribosomes; assay: Footprinting; assay type: binding, Escherichia coli
How it was run: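 Complex C (10 pmol; 100 nM) is incubated at 25°C in buffer B (50 mM HEPES/KOH pH 7.2, 4.5 mM Mg acetate, 150 mM NH4Cl, 5 mM DTT), optionally with 100 µM spermine. […] Probing uses DMS, kethoxal or CMCT, with 23S rRNA read by primer extension on 6% polyacrylamide/7 M urea gels. Band intensity is normalized to the no-compound control; means of three runs.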

[7] = biological target: T1, complex C prepared from E. coli ribosomes (PTase activity) (Escherichia coli, UniProt P60723+P61175); assay: Puromycin reaction; assay type: biochemical; conditions: 2 μΜ telithromycin, 200 μΜ puromycin, buffer A, 25°C
How it was run: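 Complex C from E. coli ribosomes reacts with 200 µM puromycin at 25°C in buffer A (100 mM Tris/HCl pH 7.2, 4.5 mM Mg acetate, 150 mM NH4Cl), alone or with 2 µM test compound or 2 µM tylosin. AcPhe-puromycin formation is followed over time. Means of three independent experiments.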

[8] = tested on: wild-type E. coli cells; assay: Sensitivity to telithromycin of E. coli cells; assay type: cell-based; conditions: Escherichia coli, read-out: IC50 (growth inhibition)
How it was run: (§1)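 Preculture at OD560 0.700 is diluted into LB and grown at 37°C with or without test compound, until the untreated culture reaches OD560 0.700. IC50 is the concentration that lowers OD to halfway between 0.700 and the bottom plateau of the dose curve. Means of three independent experiments.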

[9] = tested on: E. coli mutant L4: Lys63Glu; assay: Sensitivity to telithromycin of E. coli cells; assay type: cell-based; conditions: Escherichia coli, read-out: IC50 (growth inhibition)
How it was run: as §1

[10] = tested on: E. coli mutant U754A; assay: Sensitivity to telithromycin of E. coli cells; assay type: cell-based; conditions: Escherichia coli, MUTANTU754A, read-out: IC50 (growth inhibition)
How it was run: as §1

[11] = tested on: E. coli mutant U2609C; assay: Sensitivity to telithromycin of E. coli cells; assay type: cell-based; conditions: Escherichia coli, MUTANTU2609C, read-out: IC50 (growth inhibition)
How it was run: as §1

[12] = tested on: E. coli mutant L22: Δ82–84; assay: Sensitivity to telithromycin of E. coli cells; assay type: cell-based; conditions: Escherichia coli, read-out: IC50 (growth inhibition)
How it was run: as §1

[13] = biological target: T1, complex C prepared from E. coli ribosomes (PTase activity); conditions: 4.5 mM Mg^2+ and 150 mM NH4^+; cited from earlier work
[14] = C*T (final site), 4.5 mM Mg^2+ 150 mM NH4^+
[15] = C*T (final site), 4.5 mM Mg^2+ 150 mM NH4^+ 100 μΜ spermine
[16] = CT (initial site, 5 s), 4.5 mM Mg^2+ 150 mM NH4^+
[17] = CT (initial site, 5 s), 4.5 mM Mg^2+ 150 mM NH4^+ 100 μΜ spermine

For `CC[C@H]1OC(=O)[C@H](C)C(=O)[C@H](C)[C@@H](O[C@@H]2O[C@H](C)C[C@H](N(C)C)[C@H]2O)[C@](C)(OC)C[C@@H](C)C(=O)[C@H](C)[C@H]2N(CCCCn3cnc(-c4cccnc4)c3)C(=O)O[C@]12C` [telithromycin], the “Reversal of inactivation of complex C by tylosin” value ([1]; 4 μΜ tylosin, telithromycin >10 μΜ) was “entirely reversed”, the “Decrease of kon,T value by polyamines” value ([1]; 100 μΜ spermine or 50 μΜ spermine and 2 mM spermidine vs no polyamines) was 83% and the Kd ([1]; K*T, 50 μΜ spermine, 2 mM spermidine) was 75.7 ± 8.8 nM. For the same compound, the Kd ([1]; K*T, 100 μΜ spermine) was 91.4 ± 11.2 nM, the Kd ([1]; KT, 50 μΜ spermine, 2 mM spermidine) was 1714 ± 13 nM and the Kd ([1]; KT, 100 μΜ spermine) was 2500 ± 185 nM. For the same compound, the Kd ([1]; KT, initial low-affinity site) was 500 ± 44 nM, the “koff.T lower than the rate constant for drop off (Lovmar et al.)” value ([1]; compared with drop off rate constant of ref 3) was 10 times and the “Increase of KT* value by polyamines” value ([1]; polyamine buffer vs no polyamines) was 10 fold. The “Decrease in the affinity of telithromycin for the initial site by spermine” value ([1]; presence of spermine) was 5 fold, the koff [1] was 0.000137 s⁻¹ and the koff ([1]; 100 μΜ spermine) was 4.83e-05 s⁻¹. The “Enhancement of overall constant Κ*T by mutation” value ([2]; U2609C vs wild-type) was 20 fold, the “koff,T” value ([2]; U2609C, 4.5 mM Mg^2+, 150 mM NH4^+) was 0.0395 ± 0.0031 min^_1 and the Kd ([2]; read-out: K*T, U2609C, 4.5 mM Mg^2+, 150 mM NH4^+) was 148 ± 18.9 nM. For the same compound, the Kd ([2]; read-out: KT, U2609C, 4.5 mM Mg^2+, 150 mM NH4^+) was 536 ± 43 nM, the Kd ([3]; K*T) was 22.6 ± 3.22 nM and the Kd ([3]; KT) was 604 ± 45 nM. The “Effect of mutation on koff,T constant” value ([3]; U754A vs wild-type) was “doubling”, the Kd ([4]; K*T) was 210 ± 30.9 nM and the Kd ([4]; KT) was 530 ± 42 nM. For the same compound, the “Enhancement in dissociation rate constant koff,T by mutation” value ([4]; L22: Δ82–84 vs wild-type) was “about 4 fold”, the “Increase in overall dissociation constant K*T by mutation” value ([4]; L22: Δ82–84 vs wild-type) was 25 fold and the “Reduction in association rate constant kon,T by mutation” value ([4]; L22: Δ82–84 vs wild-type) was 10 fold. It also gave a koff ([4]; read-out: koff,T) of 0.0005 s⁻¹, a Kd ([5]; K*T) of 12 ± 2.67 nM and a Kd ([5]; KT) of 470 ± 48 nM. For the same compound, the koff ([5]; read-out: koff,T) was 0.000127 s⁻¹, the “Relative reactivity of 23S rRNA residue A752 (ratio to complex C)” value [6, 14] was 0.30 ± 0.02 ^*^, ** and the “Relative reactivity of 23S rRNA residue A789 (ratio to complex C)” value [6, 14] was 0.89 ± 0.08. The “Relative reactivity of 23S rRNA residue A2058 (ratio to complex C)” value [6, 14] was 0.25 ± 0.03 ^*, the “Relative reactivity of 23S rRNA residue A2059 (ratio to complex C)” value [6, 14] was 0.42 ± 0.03 ^* and the “Relative reactivity of 23S rRNA residue A2062 (ratio to complex C)” value [6, 14] was 1.28 ± 0.15 ^*. The “Relative reactivity of 23S rRNA residue C2611 (ratio to complex C)” value [6, 14] was 0.60 ± 0.08 ^*, the “Relative reactivity of 23S rRNA residue G2505 (ratio to complex C)” value [6, 14] was 0.78 ± 0.11 ^* and the “Relative reactivity of 23S rRNA residue U790 (ratio to complex C)” value [6, 14] was 0.85 ± 0.08 ^*^, **. For the same compound, the “Relative reactivity of 23S rRNA residue U2609 (ratio to complex C)” value [6, 14] was 0.72 ± 0.04 ^*^, **, the “Relative reactivity of 23S rRNA residue A752 (ratio to complex C)” value [6, 15] was 0.87 ± 0.07 ^* and the “Relative reactivity of 23S rRNA residue A789 (ratio to complex C)” value [6, 15] was 0.93 ± 0.08. For the same compound, the “Relative reactivity of 23S rRNA residue A2058 (ratio to complex C)” value [6, 15] was 0.38 ± 0.02 ^*^, **, the “Relative reactivity of 23S rRNA residue A2059 (ratio to complex C)” value [6, 15] was 0.57 ± 0.03 ^*^, ** and the “Relative reactivity of 23S rRNA residue A2062 (ratio to complex C)” value [6, 15] was 1.15 ± 0.14. The “Relative reactivity of 23S rRNA residue C2611 (ratio to complex C)” value [6, 15] was 0.97 ± 0.05, the “Relative reactivity of 23S rRNA residue G2505 (ratio to complex C)” value [6, 15] was 0.85 ± 0.06 ^* and the “Relative reactivity of 23S rRNA residue U790 (ratio to complex C)” value [6, 15] was 0.93 ± 0.08**. For the same compound, the “Relative reactivity of 23S rRNA residue U2609 (ratio to complex C)” value [6, 15] was 0.90 ± 0.08, the “Relative reactivity of 23S rRNA residue A752 (ratio to complex C)” value [6, 16] was 0.65 ± 0.05 and the “Relative reactivity of 23S rRNA residue A789 (ratio to complex C)” value [6, 16] was 0.78 ± 0.07. The “Relative reactivity of 23S rRNA residue A2058 (ratio to complex C)” value [6, 16] was 0.20 ± 0.02, the “Relative reactivity of 23S rRNA residue A2059 (ratio to complex C)” value [6, 16] was 0.38 ± 0.03 and the “Relative reactivity of 23S rRNA residue A2062 (ratio to complex C)” value [6, 16] was 1.33 ± 0.18. For the same compound, the “Relative reactivity of 23S rRNA residue C2611 (ratio to complex C)” value [6, 16] was 0.60 ± 0.09, the “Relative reactivity of 23S rRNA residue G2505 (ratio to complex C)” value [6, 16] was 0.65 ± 0.09 and the “Relative reactivity of 23S rRNA residue U790 (ratio to complex C)” value [6, 16] was 0.60 ± 0.07. For the same compound, the “Relative reactivity of 23S rRNA residue U2609 (ratio to complex C)” value [6, 16] was 0.95 ± 0.07, the “Relative reactivity of 23S rRNA residue A752 (ratio to complex C)” value [6, 17] was 0.75 ± 0.05 and the “Relative reactivity of 23S rRNA residue A789 (ratio to complex C)” value [6, 17] was 0.82 ± 0.08. The “Relative reactivity of 23S rRNA residue A2058 (ratio to complex C)” value [6, 17] was 0.30 ± 0.01, the “Relative reactivity of 23S rRNA residue A2059 (ratio to complex C)” value [6, 17] was 0.45 ± 0.05 and the “Relative reactivity of 23S rRNA residue A2062 (ratio to complex C)” value [6, 17] was 1.20 ± 0.14. The “Relative reactivity of 23S rRNA residue C2611 (ratio to complex C)” value [6, 17] was 0.98 ± 0.05, the “Relative reactivity of 23S rRNA residue G2505 (ratio to complex C)” value [6, 17] was 0.72 ± 0.07 and the “Relative reactivity of 23S rRNA residue U790 (ratio to complex C)” value [6, 17] was 0.70 ± 0.07. For the same compound, the “Relative reactivity of 23S rRNA residue U2609 (ratio to complex C)” value [6, 17] was 0.97 ± 0.07, the “Inhibition of AcPhe-puromycin synthesis” value [7] was “fails to inhibit” and the IC50 [8] was 4 ± 0.8 µg/mL (≈ 4.93 µM). The IC50 [9] was 12 ± 2.1 µg/mL (≈ 14.8 µM), the IC50 [10] was 14.8 ± 2.5 µg/mL (≈ 18.2 µM) and the IC50 [11] was 41.6 ± 4.3 µg/mL (≈ 51.2 µM). The IC50 [12] was 50 ± 6.5 µg/mL (≈ 61.6 µM).
In the case of `CC[C@H]1OC(=O)C[C@@H](O)[C@H](C)[C@@H](O[C@@H]2O[C@H](C)[C@@H](O[C@H]3C[C@@](C)(O)[C@@H](O)[C@H](C)O3)[C@H](N(C)C)[C@H]2O)[C@@H](CC=O)C[C@@H](C)C(=O)/C=C/C(C)=C/[C@@H]1CO[C@@H]1O[C@H](C)[C@@H](O)[C@@H](OC)[C@H]1OC` [tylosin], the “Inhibition of AcPhe-puromycin synthesis” value [13] is listed as “inhibits”.
